Assay results published in PMC9076386 (RSC Advances, 2019).

Legend:
Format in all cases: cell-based
HepG2 cells = assay: MTT cytotoxicity assay, HepG2; conditions: Homo sapiens, HepG2, read-out: IC50 HepG2
Method in brief: (§1)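 Human lines were grown in RPMI 1640 with 10% FBS at 37 °C and 5% CO2; MCF-7 medium also had glutamine, HEPES and pyruvate. Log-phase cells were seeded, preincubated for 24 h, then treated for 72 h with DMSO-dissolved test compound at 0, 1.25, 2.5, 5, 10 or 20 μM. MTT (5 mg mL−1 stock) was added for 4 h, formazan was dissolved in DMSO and OD was read at 550 nm.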

SKOV3 cells = assay: MTT cytotoxicity assay, SKOV3; conditions: Homo sapiens, SK-OV-3, read-out: IC50 SKOV3
Method in brief: as §1

HeLa cells = assay: MTT cytotoxicity assay, HeLa; conditions: Homo sapiens, read-out: IC50 Hela
Method in brief: as §1

## CC(=O)O[C@H]1C(=O)[C@@]2(C)[C@H]([C@H](OC(=O)c3ccccc3)[C@]3(O)C[C@H](OC(=O)[C@H](O)[C@@H](NC(=O)c4ccccc4)c4ccccc4)C(C)=C1C3(C)C)[C@]1(OC(C)=O)CO[C@@H]1C[C@@H]2O [Paclitaxel]
HepG2 cells
  IC50: 1.5 nM
SKOV3 cells
  IC50: 3.8 nM
HeLa cells
  IC50: 3 nM
